The target of assay [1] is Tyrosine-protein kinase Blk (Homo sapiens) (UniProt P51451). Kind of assay: Inhibition of human recombinant BLK at 40 nM in presence of ATP by radiometric assay relative to control. Put shortly: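 Part of a radiometric in vitro activity panel of 327 recombinant human kinases. Each kinase was tested in duplicate at one inhibitor concentration. Activity remaining was expressed as a percentage of the vehicle control, and percent inhibition was taken as 100 minus that value.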

The target in assay [2] is Death-associated protein kinase 3 (Homo sapiens) (UniProt O43293). Description: Inhibition of human recombinant DAPK3 at 40 nM in presence of ATP by radiometric assay relative to control.
For assay [3], the target named is Mitogen-activated protein kinase kinase kinase 10 (Homo sapiens) (UniProt Q02779). Kind of assay: Inhibition of human recombinant MLK2 at 40 nM in presence of ATP by radiometric assay relative to control.
In assay [4] the target is Macrophage colony-stimulating factor 1 receptor (Homo sapiens) (UniProt P07333). Kind of assay: Inhibition of human recombinant FMS at 500 nM in presence of ATP by radiometric assay relative to control.
The target in assay [5] is Transient receptor potential cation channel subfamily M member 7 (Homo sapiens) (UniProt Q96QT4). Description: Inhibition of human recombinant ChaK1 at 500 nM in presence of ATP by radiometric assay relative to control.
Assay [6] addresses DNA-PK/Ku70/Ku85 (Homo sapiens) (UniProt P78527+P12956+P13010). Description: Inhibition of human recombinant DNAPK at 500 nM in presence of ATP by radiometric assay relative to control. The assay is classed as protein-complex assay.
The target of assay [7] is T1, Serine/threonine-protein kinase TBK1 (Homo sapiens) (UniProt Q9UHD2).
T1 sequence (whole entry): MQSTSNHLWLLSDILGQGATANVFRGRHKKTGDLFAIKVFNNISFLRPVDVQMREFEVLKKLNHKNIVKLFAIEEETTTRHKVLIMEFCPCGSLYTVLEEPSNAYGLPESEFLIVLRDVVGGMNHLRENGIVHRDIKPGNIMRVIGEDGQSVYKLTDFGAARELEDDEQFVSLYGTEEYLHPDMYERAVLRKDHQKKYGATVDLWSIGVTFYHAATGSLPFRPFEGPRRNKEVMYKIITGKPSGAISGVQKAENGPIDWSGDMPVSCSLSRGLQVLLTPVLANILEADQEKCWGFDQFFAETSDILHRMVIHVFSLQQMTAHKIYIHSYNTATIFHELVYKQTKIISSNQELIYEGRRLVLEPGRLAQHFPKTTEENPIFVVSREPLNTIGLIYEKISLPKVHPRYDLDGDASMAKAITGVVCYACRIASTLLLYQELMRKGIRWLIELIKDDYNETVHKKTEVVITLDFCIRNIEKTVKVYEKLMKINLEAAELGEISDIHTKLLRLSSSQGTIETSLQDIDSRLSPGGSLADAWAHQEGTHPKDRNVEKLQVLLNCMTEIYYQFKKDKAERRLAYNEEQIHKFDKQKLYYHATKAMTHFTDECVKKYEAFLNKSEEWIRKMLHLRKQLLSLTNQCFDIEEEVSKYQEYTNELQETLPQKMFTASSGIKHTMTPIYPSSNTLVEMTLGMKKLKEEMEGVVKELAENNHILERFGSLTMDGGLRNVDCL
Description: Inhibition of human recombinant TBK1 at 500 nM in presence of ATP by radiometric assay relative to control.

Assay [8] deals with Protein kinase C iota type (Homo sapiens) (UniProt P41743). Kind of assay: Inhibition of human recombinant PKCi at 500 nM in presence of ATP by radiometric assay relative to control.
Assay [9] deals with Serine/threonine-protein kinase SBK1 (Homo sapiens) (UniProt Q52WX2). Description: Inhibition of human recombinant SBK1 at 500 nM in presence of ATP by radiometric assay relative to control.
Assay [10] has as its target Mitogen-activated protein kinase 9 (Homo sapiens) (UniProt P45984). Description: Inhibition of human recombinant JNK2 at 15 nM related to control ULK1.
Assay [11] addresses T2, Eukaryotic translation initiation factor 2-alpha kinase 3 (Homo sapiens) (UniProt Q9NZJ5).
T2 sequence (whole entry): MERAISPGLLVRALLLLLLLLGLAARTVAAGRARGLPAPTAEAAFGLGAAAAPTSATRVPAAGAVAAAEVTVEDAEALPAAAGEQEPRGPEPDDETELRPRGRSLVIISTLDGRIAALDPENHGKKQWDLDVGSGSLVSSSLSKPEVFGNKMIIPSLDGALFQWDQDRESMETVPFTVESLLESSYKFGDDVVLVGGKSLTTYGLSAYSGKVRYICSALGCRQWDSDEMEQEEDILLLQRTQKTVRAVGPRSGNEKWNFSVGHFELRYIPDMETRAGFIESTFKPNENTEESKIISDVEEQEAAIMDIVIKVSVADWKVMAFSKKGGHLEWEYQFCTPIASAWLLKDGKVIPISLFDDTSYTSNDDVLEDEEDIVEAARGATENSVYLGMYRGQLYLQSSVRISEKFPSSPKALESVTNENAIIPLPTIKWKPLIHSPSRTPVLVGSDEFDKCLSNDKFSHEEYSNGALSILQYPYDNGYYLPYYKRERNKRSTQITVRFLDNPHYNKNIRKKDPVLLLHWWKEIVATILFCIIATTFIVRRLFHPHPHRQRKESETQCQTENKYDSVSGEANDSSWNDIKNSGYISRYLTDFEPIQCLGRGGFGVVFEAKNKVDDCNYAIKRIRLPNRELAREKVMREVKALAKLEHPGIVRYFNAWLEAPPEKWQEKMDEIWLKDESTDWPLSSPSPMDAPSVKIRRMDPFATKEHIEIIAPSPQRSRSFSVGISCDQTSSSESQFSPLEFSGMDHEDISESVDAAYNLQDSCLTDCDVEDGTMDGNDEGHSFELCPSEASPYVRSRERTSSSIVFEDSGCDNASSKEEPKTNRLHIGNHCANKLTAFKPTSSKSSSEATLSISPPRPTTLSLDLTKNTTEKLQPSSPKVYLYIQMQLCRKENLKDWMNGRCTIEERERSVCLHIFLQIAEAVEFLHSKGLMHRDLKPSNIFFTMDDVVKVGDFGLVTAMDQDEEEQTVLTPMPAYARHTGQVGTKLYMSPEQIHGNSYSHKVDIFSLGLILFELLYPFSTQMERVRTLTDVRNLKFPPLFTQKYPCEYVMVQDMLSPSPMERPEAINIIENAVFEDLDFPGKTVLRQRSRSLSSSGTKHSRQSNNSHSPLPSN
Description: Inhibition of human recombinant PEK at 15 nM related to control ULK1.

Assay [12] addresses Calcium/calmodulin-dependent protein kinase kinase 2 (Homo sapiens) (UniProt Q96RR4). Kind of assay: Inhibition of human recombinant CaMKK2 at 15 nM related to control ULK1.
In assay [13] the target is Dual specificity tyrosine-phosphorylation-regulated kinase 1B (Homo sapiens) (UniProt Q9Y463). Kind of assay: Inhibition of human recombinant DYRK1B at 15 nM related to control ULK1.
Chain of Dual specificity tyrosine-phosphorylation-regulated kinase 1B (Homo sapiens) (Q9Y463 whole entry, looked up): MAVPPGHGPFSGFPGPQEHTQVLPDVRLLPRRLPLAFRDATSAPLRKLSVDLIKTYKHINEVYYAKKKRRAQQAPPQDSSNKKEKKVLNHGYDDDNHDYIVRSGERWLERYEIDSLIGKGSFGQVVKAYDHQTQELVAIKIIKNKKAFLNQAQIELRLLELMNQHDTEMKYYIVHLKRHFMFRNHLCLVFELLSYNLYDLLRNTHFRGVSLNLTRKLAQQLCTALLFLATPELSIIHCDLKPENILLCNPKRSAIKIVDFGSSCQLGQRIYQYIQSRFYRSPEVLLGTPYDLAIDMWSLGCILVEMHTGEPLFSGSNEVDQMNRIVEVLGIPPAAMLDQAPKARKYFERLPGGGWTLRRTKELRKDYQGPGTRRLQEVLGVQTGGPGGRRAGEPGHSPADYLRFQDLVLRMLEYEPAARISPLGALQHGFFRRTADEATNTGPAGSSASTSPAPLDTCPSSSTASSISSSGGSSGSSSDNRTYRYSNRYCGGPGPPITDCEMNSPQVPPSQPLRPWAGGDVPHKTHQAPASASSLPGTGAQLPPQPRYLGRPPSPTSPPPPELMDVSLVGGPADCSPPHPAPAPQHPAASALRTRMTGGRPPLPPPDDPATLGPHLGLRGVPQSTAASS

Chain of Protein kinase C iota type (Homo sapiens) (P41743 whole entry, looked up): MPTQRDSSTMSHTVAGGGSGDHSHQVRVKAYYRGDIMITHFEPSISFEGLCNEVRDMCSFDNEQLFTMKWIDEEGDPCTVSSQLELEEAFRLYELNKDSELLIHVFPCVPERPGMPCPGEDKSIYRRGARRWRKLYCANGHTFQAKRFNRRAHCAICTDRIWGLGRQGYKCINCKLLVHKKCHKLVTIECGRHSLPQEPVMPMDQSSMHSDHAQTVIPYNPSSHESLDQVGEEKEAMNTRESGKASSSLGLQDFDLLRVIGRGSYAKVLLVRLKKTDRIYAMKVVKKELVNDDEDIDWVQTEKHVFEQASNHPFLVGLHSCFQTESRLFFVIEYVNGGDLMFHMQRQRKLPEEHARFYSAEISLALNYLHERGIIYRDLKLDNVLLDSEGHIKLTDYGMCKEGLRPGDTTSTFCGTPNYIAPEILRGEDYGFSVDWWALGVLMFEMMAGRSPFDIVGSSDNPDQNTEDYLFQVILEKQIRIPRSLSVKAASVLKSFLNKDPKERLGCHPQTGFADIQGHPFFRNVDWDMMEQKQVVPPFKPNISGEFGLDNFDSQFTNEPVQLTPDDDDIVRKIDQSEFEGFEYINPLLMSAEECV
Chain of Mitogen-activated protein kinase kinase kinase 10 (Homo sapiens) (Q02779 whole entry, looked up): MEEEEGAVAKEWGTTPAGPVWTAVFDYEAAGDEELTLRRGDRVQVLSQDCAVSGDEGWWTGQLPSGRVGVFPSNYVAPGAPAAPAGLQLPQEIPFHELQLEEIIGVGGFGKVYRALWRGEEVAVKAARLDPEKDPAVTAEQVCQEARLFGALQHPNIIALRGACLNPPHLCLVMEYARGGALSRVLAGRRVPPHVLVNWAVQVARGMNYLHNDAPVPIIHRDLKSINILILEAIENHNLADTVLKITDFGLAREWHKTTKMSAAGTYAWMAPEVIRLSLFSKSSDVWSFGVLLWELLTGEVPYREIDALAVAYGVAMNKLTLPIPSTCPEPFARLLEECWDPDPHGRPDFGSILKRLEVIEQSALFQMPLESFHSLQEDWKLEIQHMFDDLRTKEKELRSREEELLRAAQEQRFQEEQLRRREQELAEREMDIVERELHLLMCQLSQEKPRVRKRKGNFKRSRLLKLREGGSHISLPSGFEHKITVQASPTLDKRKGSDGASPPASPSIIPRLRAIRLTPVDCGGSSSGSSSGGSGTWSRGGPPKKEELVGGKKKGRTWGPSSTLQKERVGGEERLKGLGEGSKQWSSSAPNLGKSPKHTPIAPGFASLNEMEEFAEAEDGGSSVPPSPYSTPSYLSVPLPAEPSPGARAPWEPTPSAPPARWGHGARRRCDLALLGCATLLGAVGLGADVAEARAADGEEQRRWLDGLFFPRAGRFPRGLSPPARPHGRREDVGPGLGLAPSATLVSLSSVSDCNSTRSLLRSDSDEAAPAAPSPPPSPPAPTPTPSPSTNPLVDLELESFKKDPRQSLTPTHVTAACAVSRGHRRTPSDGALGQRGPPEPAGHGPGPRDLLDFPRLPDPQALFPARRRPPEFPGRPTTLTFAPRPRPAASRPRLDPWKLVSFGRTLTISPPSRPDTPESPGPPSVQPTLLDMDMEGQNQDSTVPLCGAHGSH
Chain of Serine/threonine-protein kinase SBK1 (Homo sapiens) (Q52WX2 whole entry): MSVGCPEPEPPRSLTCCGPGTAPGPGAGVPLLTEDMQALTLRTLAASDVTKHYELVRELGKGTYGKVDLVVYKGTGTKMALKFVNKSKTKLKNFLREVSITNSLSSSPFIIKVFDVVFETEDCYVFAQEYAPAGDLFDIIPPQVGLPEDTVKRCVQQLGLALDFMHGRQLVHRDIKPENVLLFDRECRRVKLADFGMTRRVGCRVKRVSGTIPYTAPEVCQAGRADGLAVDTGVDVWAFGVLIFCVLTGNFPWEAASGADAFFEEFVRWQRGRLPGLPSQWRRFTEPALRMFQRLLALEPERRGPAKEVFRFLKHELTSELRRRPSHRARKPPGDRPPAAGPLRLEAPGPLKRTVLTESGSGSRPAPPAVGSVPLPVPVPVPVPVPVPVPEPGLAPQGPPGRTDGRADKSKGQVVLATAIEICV
Chain of Death-associated protein kinase 3 (Homo sapiens) (O43293 whole entry, looked up): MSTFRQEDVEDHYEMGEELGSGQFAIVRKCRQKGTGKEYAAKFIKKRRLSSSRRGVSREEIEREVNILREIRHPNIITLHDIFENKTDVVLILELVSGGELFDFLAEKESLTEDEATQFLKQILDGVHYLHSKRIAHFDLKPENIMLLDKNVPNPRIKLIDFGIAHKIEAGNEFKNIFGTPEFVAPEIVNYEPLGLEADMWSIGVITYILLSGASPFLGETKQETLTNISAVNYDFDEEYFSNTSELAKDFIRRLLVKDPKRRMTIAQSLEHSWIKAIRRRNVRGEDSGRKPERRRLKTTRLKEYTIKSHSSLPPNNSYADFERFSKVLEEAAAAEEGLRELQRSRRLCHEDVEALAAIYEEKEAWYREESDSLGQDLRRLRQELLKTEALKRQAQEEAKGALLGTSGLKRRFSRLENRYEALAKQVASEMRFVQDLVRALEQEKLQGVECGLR
Chain of Transient receptor potential cation channel subfamily M member 7 (Homo sapiens) (Q96QT4 whole entry): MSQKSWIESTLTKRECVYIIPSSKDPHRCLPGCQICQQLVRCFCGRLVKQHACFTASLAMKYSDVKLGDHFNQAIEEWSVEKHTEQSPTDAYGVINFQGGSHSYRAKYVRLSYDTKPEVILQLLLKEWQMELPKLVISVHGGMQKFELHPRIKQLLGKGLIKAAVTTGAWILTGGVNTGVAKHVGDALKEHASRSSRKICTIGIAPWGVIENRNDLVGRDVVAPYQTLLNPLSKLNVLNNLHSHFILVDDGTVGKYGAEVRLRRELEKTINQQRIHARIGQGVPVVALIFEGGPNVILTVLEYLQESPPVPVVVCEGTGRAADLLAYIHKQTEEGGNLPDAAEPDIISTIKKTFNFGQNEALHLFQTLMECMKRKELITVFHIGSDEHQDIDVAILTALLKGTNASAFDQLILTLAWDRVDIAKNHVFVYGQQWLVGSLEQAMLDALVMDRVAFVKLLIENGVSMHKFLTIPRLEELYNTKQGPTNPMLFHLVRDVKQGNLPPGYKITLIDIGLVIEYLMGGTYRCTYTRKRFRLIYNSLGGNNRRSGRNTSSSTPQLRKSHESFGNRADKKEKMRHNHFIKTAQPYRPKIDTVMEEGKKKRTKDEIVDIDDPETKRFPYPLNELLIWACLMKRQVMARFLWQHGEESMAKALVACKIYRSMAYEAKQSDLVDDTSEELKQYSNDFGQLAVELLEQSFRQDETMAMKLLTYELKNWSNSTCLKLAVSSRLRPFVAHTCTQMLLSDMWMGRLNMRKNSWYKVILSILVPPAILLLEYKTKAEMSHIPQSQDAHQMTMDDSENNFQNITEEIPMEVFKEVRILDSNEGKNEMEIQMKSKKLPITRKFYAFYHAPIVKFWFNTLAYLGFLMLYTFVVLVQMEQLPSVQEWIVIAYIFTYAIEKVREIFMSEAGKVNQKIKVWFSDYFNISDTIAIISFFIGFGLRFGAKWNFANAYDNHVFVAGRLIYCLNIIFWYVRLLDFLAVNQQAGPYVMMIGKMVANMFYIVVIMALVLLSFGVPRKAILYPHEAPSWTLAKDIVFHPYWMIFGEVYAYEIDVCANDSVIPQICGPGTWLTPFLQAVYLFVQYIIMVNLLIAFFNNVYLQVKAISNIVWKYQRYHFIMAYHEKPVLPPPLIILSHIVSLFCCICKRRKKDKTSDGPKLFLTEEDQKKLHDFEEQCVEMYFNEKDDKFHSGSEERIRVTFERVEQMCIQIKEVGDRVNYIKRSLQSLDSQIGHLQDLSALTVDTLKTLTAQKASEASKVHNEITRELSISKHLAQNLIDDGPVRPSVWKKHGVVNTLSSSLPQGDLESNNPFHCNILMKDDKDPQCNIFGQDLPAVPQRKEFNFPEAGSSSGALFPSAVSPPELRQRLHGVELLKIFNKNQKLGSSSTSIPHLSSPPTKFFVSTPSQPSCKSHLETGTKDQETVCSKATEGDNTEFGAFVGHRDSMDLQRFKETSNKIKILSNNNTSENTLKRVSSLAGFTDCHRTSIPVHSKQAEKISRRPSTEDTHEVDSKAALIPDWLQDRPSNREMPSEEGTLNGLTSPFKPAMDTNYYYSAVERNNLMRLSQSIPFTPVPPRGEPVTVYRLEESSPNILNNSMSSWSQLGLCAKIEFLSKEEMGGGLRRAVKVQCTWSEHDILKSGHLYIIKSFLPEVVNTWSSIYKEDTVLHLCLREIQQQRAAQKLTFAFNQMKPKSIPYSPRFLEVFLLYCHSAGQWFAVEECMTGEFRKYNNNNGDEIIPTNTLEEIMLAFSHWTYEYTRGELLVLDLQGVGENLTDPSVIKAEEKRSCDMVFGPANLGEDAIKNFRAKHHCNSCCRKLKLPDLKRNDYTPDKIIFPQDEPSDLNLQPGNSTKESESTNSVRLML

In the case of `O=C(N[C@@H](C1CC1)C(F)(F)F)c1cc(-c2cnn3cc(-c4ccc(F)cc4)cnc23)cs1`, the values for the inhibition in [1], in assay [2] and in assay [3] were 17%, 8% and 0%, respectively.

As to `CNC(=O)c1ccccc1Oc1nc(Nc2cc(OC)c(OC)c(OC)c2)ncc1Br`, the inhibition in assay [4] stood at 19%; in assay [5] it was 0%; in assay [6] it was 12%; in [7], 0%; in assay [8], 0%; in [9], 50%.

As for `CC(C)[C@H](NC(=O)c1cc(-c2cnn3cc(-c4ccc(OCCN5CCCCC5)cc4)cnc23)cs1)C(F)(F)F`, the fold change (FC) in [10] stood at 0; in assay [11] it was 0; in assay [12], 0.01; in [13], 0.74.

The values are drawn from ChEMBL document CHEMBL5653631, “A Potent and Selective ULK1 Inhibitor Suppresses Autophagy and Sensitizes Cancer Cells to Nutrient Stress” (iScience, 2018).
